# Key:
# Matrilysin = molecular target: T1, Matrilysin (Homo sapiens, UniProt P09237); assay: In vitro inhibitory activity against matrix metalloprotease-7 (matrilysin, MMP-7)
# T1 sequence (P09237 whole entry): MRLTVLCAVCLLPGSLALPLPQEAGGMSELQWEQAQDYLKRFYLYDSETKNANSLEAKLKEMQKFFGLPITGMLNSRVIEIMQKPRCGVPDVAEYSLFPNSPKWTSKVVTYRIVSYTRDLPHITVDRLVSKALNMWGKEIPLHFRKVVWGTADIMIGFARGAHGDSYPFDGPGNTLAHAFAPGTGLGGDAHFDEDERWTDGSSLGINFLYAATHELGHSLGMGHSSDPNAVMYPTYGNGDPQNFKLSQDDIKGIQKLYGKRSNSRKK
# Procedure, shortened: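 Human recombinant truncated enzymes, final MMP-1 8 nM, MMP-3 16 nM, MMP-7 2 nM. Quenched-fluorescence assay with Mca-Pro-Leu-Gly-Leu-Dpa-Ala-Arg-NH₂ (4 µM) in 50 mM Tris pH 7.5, 0.2 M NaCl, 5 mM CaCl₂, 0.02% Brij-35 at 25 °C. Fluorescence (ex 328/em 393 nm) read kinetically for 30 min.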
# Collagenase 3 = Collagenase 3 (Homo sapiens, UniProt P45452); assay: In vitro inhibitory activity against human recombinant matrix metalloprotease-13 (collagenase-3)
# Interstitial collagenase = molecular target: T2, Interstitial collagenase (Homo sapiens, UniProt P03956); assay: In vitro inhibitory activity against matrix metalloprotease -1 (collagenase-1)
# T2 sequence (P03956 whole entry): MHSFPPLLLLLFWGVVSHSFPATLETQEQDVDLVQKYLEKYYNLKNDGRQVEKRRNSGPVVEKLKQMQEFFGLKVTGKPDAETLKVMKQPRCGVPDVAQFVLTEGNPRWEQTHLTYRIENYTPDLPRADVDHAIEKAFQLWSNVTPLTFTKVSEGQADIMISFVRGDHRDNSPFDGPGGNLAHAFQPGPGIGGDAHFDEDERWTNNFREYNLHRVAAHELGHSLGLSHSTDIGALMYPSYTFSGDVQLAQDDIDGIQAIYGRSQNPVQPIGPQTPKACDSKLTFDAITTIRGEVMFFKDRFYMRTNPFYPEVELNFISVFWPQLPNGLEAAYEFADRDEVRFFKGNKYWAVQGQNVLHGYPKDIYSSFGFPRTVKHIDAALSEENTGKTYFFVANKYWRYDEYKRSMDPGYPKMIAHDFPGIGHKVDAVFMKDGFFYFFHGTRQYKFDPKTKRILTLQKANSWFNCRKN
# Stromelysin-1 = Stromelysin-1 (Homo sapiens, UniProt P08254); assay: In vitro inhibitory activity against matrix metalloprotease -3 (stromelysin)
# [1] = molecular target: 72 kDa type IV collagenase (Homo sapiens, UniProt P08253); assay: In vitro inhibitory activity against matrix metalloprotease -2 (gelatinase-A)
# Chain of 72 kDa type IV collagenase (P08253 whole entry): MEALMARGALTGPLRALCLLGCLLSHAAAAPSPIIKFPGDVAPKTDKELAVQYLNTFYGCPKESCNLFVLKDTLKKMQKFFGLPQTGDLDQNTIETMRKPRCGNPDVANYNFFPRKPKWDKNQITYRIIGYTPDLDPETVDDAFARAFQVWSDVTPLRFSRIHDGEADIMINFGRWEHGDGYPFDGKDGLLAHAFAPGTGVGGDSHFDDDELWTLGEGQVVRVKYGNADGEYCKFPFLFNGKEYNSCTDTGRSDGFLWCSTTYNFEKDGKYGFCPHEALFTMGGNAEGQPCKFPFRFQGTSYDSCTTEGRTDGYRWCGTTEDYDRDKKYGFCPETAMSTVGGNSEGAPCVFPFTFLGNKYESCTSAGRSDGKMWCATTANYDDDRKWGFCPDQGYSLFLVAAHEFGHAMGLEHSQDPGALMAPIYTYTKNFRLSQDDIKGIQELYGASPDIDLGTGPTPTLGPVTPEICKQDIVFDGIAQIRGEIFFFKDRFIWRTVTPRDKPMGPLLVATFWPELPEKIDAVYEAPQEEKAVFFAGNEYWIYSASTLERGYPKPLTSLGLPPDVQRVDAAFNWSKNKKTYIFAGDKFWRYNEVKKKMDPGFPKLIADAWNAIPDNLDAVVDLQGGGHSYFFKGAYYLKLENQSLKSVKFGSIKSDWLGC
# Chain of Stromelysin-1 (P08254 whole entry): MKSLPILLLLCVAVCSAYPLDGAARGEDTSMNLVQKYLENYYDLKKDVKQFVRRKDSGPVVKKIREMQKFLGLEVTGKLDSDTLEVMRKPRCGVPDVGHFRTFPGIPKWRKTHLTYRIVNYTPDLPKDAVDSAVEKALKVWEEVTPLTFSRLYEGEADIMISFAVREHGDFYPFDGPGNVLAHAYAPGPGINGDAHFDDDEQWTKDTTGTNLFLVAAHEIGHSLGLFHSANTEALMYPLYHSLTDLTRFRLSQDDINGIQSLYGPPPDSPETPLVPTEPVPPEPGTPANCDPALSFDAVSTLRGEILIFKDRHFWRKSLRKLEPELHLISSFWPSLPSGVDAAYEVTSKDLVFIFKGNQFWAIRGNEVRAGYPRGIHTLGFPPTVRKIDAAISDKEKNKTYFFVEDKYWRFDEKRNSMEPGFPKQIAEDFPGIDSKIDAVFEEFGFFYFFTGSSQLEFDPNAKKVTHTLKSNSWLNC
Compound,IC50 (Matrilysin),IC50 (Collagenase 3),IC50 (Interstitial collagenase),IC50 (Stromelysin-1),IC50 [1]
CCCCOc1ccc(S(=O)(=O)N2C[C@@H](NC(=O)[C@@H](O)C(C)C)C[C@@H]2C(=O)NO)cc1,1700 nM,0.8 nM,270 nM,8 nM,–
CCCCOc1ccc(S(=O)(=O)N2C[C@@H](NC(=O)[C@H](C)O)C[C@@H]2C(=O)NO)cc1,4200 nM,0.9 nM,1200 nM,10 nM,–
CCCCOc1ccc(S(=O)(=O)N2C[C@@H](NS(C)(=O)=O)C[C@@H]2C(=O)NO)cc1,3900 nM,0.7 nM,1300 nM,–,0.8 nM
CCCCCc1ccc(S(=O)(=O)N2C[C@@H](N3CCOCC3)C[C@@H]2C(=O)NO)cc1,7400 nM,0.7 nM,–,12 nM,–
CCCCOc1ccc(S(=O)(=O)N2C[C@@H](NC(=O)COC)C[C@@H]2C(=O)NO)cc1,4900 nM,0.7 nM,1200 nM,14 nM,–
CCCOc1ccc(S(=O)(=O)N2C[C@@H](N3CCCC3)C[C@@H]2C(=O)NO)cc1,8700 nM,1 nM,310 nM,8 nM,< 1 nM
COc1ccc(S(=O)(=O)N2C[C@@H](N3CCS(=O)(=O)CC3)C[C@@H]2C(=O)NO)cc1,7100 nM,1 nM,300 nM,23 nM,–
CCCCOc1ccc(S(=O)(=O)N2C[C@@H](N3CCCS3(=O)=O)C[C@@H]2C(=O)NO)cc1,680 nM,< 0.4 nM,230 nM,13 nM,–
CCCOc1ccc(S(=O)(=O)N2C[C@@H](N3C(=O)CN(C)C3=O)C[C@@H]2C(=O)NO)cc1,2600 nM,0.3 nM,260 nM,9 nM,–
C=CCN1CC(=O)N([C@H]2C[C@H](C(=O)NO)N(S(=O)(=O)c3ccc(OCCC)cc3)C2)C1=O,2600 nM,0.4 nM,350 nM,11 nM,0.8 nM
CCCN1CC(=O)N([C@H]2C[C@H](C(=O)NO)N(S(=O)(=O)c3ccc(OCCOC)cc3)C2)C1=O,11000 nM,2 nM,2500 nM,30 nM,2 nM
COc1ccc(S(=O)(=O)N2C[C@@H](N(Cc3cccnc3)C(=O)C(C)C)C[C@@H]2C(=O)NO)cc1,–,17 nM,270 nM,10 nM,2.2 nM
COc1ccc(S(=O)(=O)N2C[C@@H](NC(=O)[C@H](C)OCc3ccccc3)C[C@@H]2C(=O)NO)cc1,–,–,140 nM,7 nM,0.3 nM
COc1ccc(S(=O)(=O)N2C[C@@H](N3CCCS3(=O)=O)C[C@@H]2C(=O)NO)cc1,1400 nM,0.4 nM,42 nM,13 nM,–
COc1ccc(S(=O)(=O)N2C[C@@H](N3CCOCC3)C[C@@H]2C(=O)NO)cc1,–,–,220 nM,14 nM,6 nM
CN1CC(=O)N([C@H]2C[C@H](C(=O)NO)N(S(=O)(=O)c3ccc(Oc4ccccc4)cc3)C2)C1=O,310 nM,< 0.4 nM,21 nM,6 nM,–
CCCN[C@H]1C[C@H](C(=O)NO)N(S(=O)(=O)c2ccc(OC)cc2)C1,2200 nM,5 nM,–,87 nM,–
COc1ccc(S(=O)(=O)N2C[C@@H](NCCc3ccccc3)C[C@@H]2C(=O)NO)cc1,1400 nM,–,560 nM,57 nM,–
O=C(NO)[C@H]1C[C@H](N2CCCC2)CN1S(=O)(=O)c1ccc(Oc2ccc(F)cc2)cc1,850 nM,< 0.4 nM,20 nM,4 nM,–
CCCOc1ccc(S(=O)(=O)N2C[C@@H](NC(=O)COC)C[C@@H]2C(=O)NO)cc1,> 10000 nM,3 nM,500 nM,30 nM,–
COc1ccc(S(=O)(=O)N2C[C@@H](N(C)S(C)(=O)=O)C[C@@H]2C(=O)NO)cc1,520 nM,0.5 nM,19 nM,6 nM,–
COc1ccc(S(=O)(=O)N2C[C@@H](NC(=O)[C@H](Cc3ccccc3)OCc3ccccc3)C[C@@H]2C(=O)NO)cc1,–,2 nM,240 nM,10 nM,0.2 nM

Compound,IC50 (Matrilysin),IC50 (Collagenase 3),IC50 (Interstitial collagenase),IC50 (Stromelysin-1),IC50 [1]
O=C(NO)[C@H]1C[C@H](N2CCOCC2)CN1S(=O)(=O)c1ccc(Oc2ccccc2)cc1,710 nM,< 0.4 nM,19 nM,7 nM,–
CCCN(C(=O)[C@H](C)O)[C@H]1C[C@H](C(=O)NO)N(S(=O)(=O)c2ccc(OC)cc2)C1,8500 nM,1 nM,87 nM,2 nM,0.7 nM
CS(=O)(=O)N[C@H]1C[C@H](C(=O)NO)N(S(=O)(=O)c2ccc(Oc3ccncc3)cc2)C1,> 10000 nM,0.8 nM,450 nM,22 nM,–
CCCCOc1ccc(S(=O)(=O)N2C[C@@H](N3C(=O)CN(CCC)C3=O)C[C@@H]2C(=O)NO)cc1,1200 nM,0.3 nM,570 nM,10 nM,0.4 nM
CNC(=O)N[C@H]1C[C@H](C(=O)NO)N(S(=O)(=O)c2ccc(OC)cc2)C1,–,27 nM,3100 nM,300 nM,–
CCCN([C@H]1C[C@H](C(=O)NO)N(S(=O)(=O)c2ccc(OC)cc2)C1)S(C)(=O)=O,920 nM,0.8 nM,33 nM,10 nM,0.8 nM
CN1CC(=O)N([C@H]2C[C@H](C(=O)NO)N(S(=O)(=O)c3ccc(Oc4ccncc4)cc3)C2)C1=O,7400 nM,0.7 nM,600 nM,11 nM,–
COc1ccc(S(=O)(=O)N2C[C@@H](N3C(=O)CN(C)C3=O)C[C@@H]2C(=O)NO)cc1,1800 nM,0.5 nM,200 nM,8 nM,–
CCCOc1ccc(S(=O)(=O)N2C[C@@H](NC(=O)[C@H](C)O)C[C@@H]2C(=O)NO)cc1,3500 nM,1 nM,140 nM,8 nM,–
COc1ccc(S(=O)(=O)N[C@H]2C[C@H](C(=O)NO)N(S(=O)(=O)c3ccc(OC)cc3)C2)cc1,3000 nM,2 nM,350 nM,36 nM,3 nM
CCCCOc1ccc(S(=O)(=O)N2C[C@@H](NS(=O)(=O)c3cn(C)cn3)C[C@@H]2C(=O)NO)cc1,–,–,700 nM,6 nM,–
CCCCCc1ccc(S(=O)(=O)N2C[C@@H](N3CCCCC3)C[C@@H]2C(=O)NO)cc1,9800 nM,0.9 nM,2000 nM,12 nM,–
O=C(NO)[C@H]1C[C@H](N2CCCCC2)CN1S(=O)(=O)c1ccc(Oc2ccccc2)cc1,610 nM,< 0.4 nM,17 nM,8 nM,–
CCCOc1ccc(S(=O)(=O)N2C[C@@H](N3CCCS3(=O)=O)C[C@@H]2C(=O)NO)cc1,840 nM,< 0.4 nM,100 nM,8 nM,–
CCCCOc1ccc(S(=O)(=O)N2C[C@@H](NC(=O)[C@@H](O)CC(C)C)C[C@@H]2C(=O)NO)cc1,2400 nM,0.9 nM,440 nM,10 nM,–
CCCOc1ccc(S(=O)(=O)N2C[C@@H](N3CCCCC3)C[C@@H]2C(=O)NO)cc1,620 nM,0.4 nM,210 nM,9 nM,–
CCCCOc1ccc(S(=O)(=O)N2C[C@@H](N)C[C@@H]2C(=O)NO)cc1,–,–,380 nM,8 nM,–
CC(C)COc1ccc(S(=O)(=O)N2C[C@@H](N3C(=O)CN(C)C3=O)C[C@@H]2C(=O)NO)cc1,2300 nM,2.8 nM,300 nM,3 nM,–
O=C(NO)[C@H]1C[C@H](N2CCCC2)CN1S(=O)(=O)c1ccc(Oc2ccccc2)cc1,790 nM,< 0.4 nM,19 nM,5 nM,–
COc1ccc(S(=O)(=O)N2C[C@@H](NC(=O)c3ccc(-c4ccccc4)cc3)C[C@@H]2C(=O)NO)cc1,–,–,> 1000 nM,400 nM,–
CCOc1ccc(S(=O)(=O)N2C[C@@H](N3C(=O)CN(C)C3=O)C[C@@H]2C(=O)NO)cc1,7500 nM,4 nM,580 nM,33 nM,–
COc1ccc(S(=O)(=O)N2C[C@@H](N3CCCCC3)C[C@@H]2C(=O)NO)cc1,7400 nM,1 nM,–,48 nM,6 nM
